Results reported in ChEMBL document CHEMBL3877303 (J Med Chem, 2017).
Calls of active or inactive are those of the source. No cut-off for these calls is given here.

What was measured:
[1] = target: T1, Mast/stem cell growth factor receptor Kit (Homo sapiens, UniProt P10721); details: GISTT1, 1 uM
[2] = target: T1, Mast/stem cell growth factor receptor Kit; details: GISTT1, 1 uM; remark: listed apart in the source
[3] = target: T1, Mast/stem cell growth factor receptor Kit; details: 1 uM
[4] = target: T2, Platelet-derived growth factor receptor beta (Homo sapiens, UniProt P09619); assay: Inhibition of Tel-fused PDGFR-beta (unknown origin) expressed in BAF3 cells assessed as growth inhibition measured after 72 hrs by CellTiter-Glo or CCK8 assay; type: cell-based
In short: (§1)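 BaF3 lines were made by retroviral transduction with kinase-fusion MSCV vectors packaged in HEK293T cells. Cells were selected with puromycin for 48 h, then selected again without IL-3 so growth depends on the introduced kinase. […] They were seeded at 1 to 2.5×10^4 cells/mL with compound dilutions and incubated 72 h. Viability was read by CellTiter-Glo luminescence or CCK-8 absorbance (450/655 nm), normalized to DMSO control; GI50 was curve-fitted from triplicate tests.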

[5] = tested on: BaF3; assay: Inhibition of BCR/ABL p210 fusion protein M356T mutant (unknown origin) expressed in BAF3 cells assessed as growth inhibition measured after 72 hrs by CellTiter-Glo or CCK8 assay; type: cell-based; details: Homo sapiens
In short: as §1

[6] = tested on: Mast/stem cell growth factor receptor Kit (Homo sapiens), P10721 [T670I]; assay: Inhibition of Tel-fused c-KIT T670I mutant (unknown origin) expressed in BAF3 cells assessed as growth inhibition measured after 72 hrs by CellTiter-Glo or CCK8 assay; type: cell-based
In short: as §1

[7] = tested on: Mast/stem cell growth factor receptor Kit (Homo sapiens), P10721 [D816V]; assay: Inhibition of Tel-fused c-KIT D816V mutant (unknown origin) expressed in BAF3 cells assessed as growth inhibition measured after 72 hrs by CellTiter-Glo or CCK8 assay; type: cell-based
In short: as §1

[8] = target: T3, BCR/ABL p210 fusion protein (Homo sapiens, UniProt A1Z199); assay: Inhibition of BCR/ABL p210 fusion protein autophosphorylation at Y245 in human K562 cells measured after 2 hrs by immunoblotting; type: cell-based
In short: (§2)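 After an ice-cold PBS wash, cells were lysed in RIPA buffer (50 mM Tris pH 8.0) with protease and phosphatase inhibitors, and protein was quantified by BCA. Lysates were run on SDS-PAGE, transferred to PVDF and blocked in 5% milk/TBST. Phospho- and total proteins were probed by immunoblot with ECL detection; β-actin served as loading control.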
Target sequence in this assay (A1Z199 whole entry, the tested form may be a part): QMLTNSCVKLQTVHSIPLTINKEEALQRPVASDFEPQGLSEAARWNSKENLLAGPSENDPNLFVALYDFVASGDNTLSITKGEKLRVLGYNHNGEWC

[9] = target: T3, BCR/ABL p210 fusion protein; assay: Inhibition of BCR/ABL p210 fusion protein autophosphorylation at Y245 in human KU812 cells at 0.01 to 3 uM measured after 2 hrs by immunoblotting; type: cell-based
In short: as §2
Target sequence in this assay (A1Z199 1-97): as the sequence (A1Z199 whole entry, the tested form may be a part) above

[10] = target: T3, BCR/ABL p210 fusion protein; assay: Inhibition of BCR/ABL p210 fusion protein autophosphorylation at Y245 in human […] cells at 0.01 to 3 uM measured after 2 hrs by immunoblotting; type: cell-based
In short: as §2
Target sequence in this assay (A1Z199 1-97): as the sequence (A1Z199 whole entry, the tested form may be a part) above

[11] = target: T1, Mast/stem cell growth factor receptor Kit; assay: Inhibition of c-KIT autophosphorylation at Y719 in human GISTT1 cells at 0.03 to 10 uM measured after 2 hrs by immunoblotting; type: cell-based
In short: as §2

[12] = target: T1, Mast/stem cell growth factor receptor Kit; assay: Inhibition of c-KIT mediated signaling pathways assessed as reduction in ERK1/2 phosphorylation at T202/Y204 in human GISTT1 cells at 0.03 to 10 uM measured after 2 hrs by immunoblotting; type: cell-based
In short: as §2

[13] = target: T1, Mast/stem cell growth factor receptor Kit; assay: Inhibition of c-KIT mediated signaling pathways assessed as reduction in S6K phosphorylation at T389 in human GIST882 cells at 0.03 to 10 uM measured after 2 hrs by immunoblotting; type: cell-based
In short: as §2

[14] = Cell cycle arrest in human MEG01 cells assessed as accumulation at G0/G1 phase at 0.3 uM after 24 hrs by propidium iodide/RNase staining based flow cytometry; type: functional; details: MEG-01
In short: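 Cells were exposed to serially diluted compound, then fixed in cold 70% ethanol overnight at -20 °C. They were stained with PI/RNase buffer for DNA-content cell-cycle analysis.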

[15] = tested on: K562; assay: Induction of apoptosis in human K562 cells assessed as increase in cleaved caspase-3 level at 0.1 to 3 uM by Western blot analysis; type: functional, cell-based
In short: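 Cells were treated with DMSO or serially diluted compound for the indicated periods. They were washed in ice-cold PBS and lysed in RIPA buffer with protease/phosphatase inhibitors, and protein was quantified by BCA. Lysates were resolved by SDS-PAGE, transferred to PVDF and blocked in 5% milk/TBST. Blots were probed for PARP and caspase-3, with β-actin as loading control, and detected by ECL.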

[16] = Tmax in Sprague-Dawley rat at 1 mg/kg, iv; type: ADME, organism-based; details: in vivo
In short: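 Male Sprague-Dawley rats, 6-8 weeks old, fasted overnight, dosed iv or po. Jugular vein blood (~0.2 mL, heparin) sampled at 1 min to 8 h (iv) or 5 min to 24 h (po). Plasma separated by centrifugation at 2-8 °C and stored at -80 °C before analysis.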

[17] = tested on: K562; assay: Anticancer activity against human K562 cells xenografted in nu/nu mouse assessed as reduction in tumor progression administered daily via oral gavage measured 28 days post compound treatment; type: functional, cell-based
In short: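 Female nu/nu mice received ten million K562 cells subcutaneously in the right flank, in PBS mixed 1:1 with Matrigel. Daily oral gavage began at 200-400 mm³ tumor size, with 4 or 5 mice per group. Dosing was 25, 50 or 100 mg/kg/d or vehicle (0.5% methylcellulose/0.4% Tween80) for 28 days. Body weight and tumor size were normalized to initial values, and final tumor weight was recorded. Data are mean ± SEM.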

[18] = tested on: Mus musculus; assay: Toxicity in nu/nu mouse xenografted with human K562 cells assessed as change in body weight at 25 to 100 mg/kg/day administered via oral gavage measured after 28 days; type: organism-based; details: in vivo, 672 h
In short: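 Female nu/nu mice given 10 million K562 cells in PBS/Matrigel (1:1) subcutaneously into the right flank. Once tumors reached 200 to 400 mm³, mice were randomized into groups of 4 or 5 and dosed daily by oral gavage in 0.5% methylcellulose/0.4% Tween80 in water, or vehicle, for 28 days. Body weight measured and expressed relative to initial; mean ± SEM.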

[19] = target: Epithelial discoidin domain-containing receptor 1 (Homo sapiens, UniProt Q08345); assay: Inhibition of human GST-tagged DDR1 cytoplasmic domain expressed in baculovirus expression system assessed as residual activity at 1 uM by KINOMEscan binding assay relative to control
[20] = Anticancer activity against human GISTT1 cells xenografted in nu/nu mouse assessed as tumor weight at 25 mg/kg, po administered daily via oral gavage measured 21 days post compound treatment (reference value: 2.86 g)
[21] = target: T2, Platelet-derived growth factor receptor beta; assay: Inhibition of recombinant His-tagged human PDGFR-beta cytoplasmic domain (558 to 1106 residues) expressed in baculovirus expression system assessed as residual activity at 1 uM by KINOMEscan binding assay relative to control

T1 sequence (P10721 whole entry): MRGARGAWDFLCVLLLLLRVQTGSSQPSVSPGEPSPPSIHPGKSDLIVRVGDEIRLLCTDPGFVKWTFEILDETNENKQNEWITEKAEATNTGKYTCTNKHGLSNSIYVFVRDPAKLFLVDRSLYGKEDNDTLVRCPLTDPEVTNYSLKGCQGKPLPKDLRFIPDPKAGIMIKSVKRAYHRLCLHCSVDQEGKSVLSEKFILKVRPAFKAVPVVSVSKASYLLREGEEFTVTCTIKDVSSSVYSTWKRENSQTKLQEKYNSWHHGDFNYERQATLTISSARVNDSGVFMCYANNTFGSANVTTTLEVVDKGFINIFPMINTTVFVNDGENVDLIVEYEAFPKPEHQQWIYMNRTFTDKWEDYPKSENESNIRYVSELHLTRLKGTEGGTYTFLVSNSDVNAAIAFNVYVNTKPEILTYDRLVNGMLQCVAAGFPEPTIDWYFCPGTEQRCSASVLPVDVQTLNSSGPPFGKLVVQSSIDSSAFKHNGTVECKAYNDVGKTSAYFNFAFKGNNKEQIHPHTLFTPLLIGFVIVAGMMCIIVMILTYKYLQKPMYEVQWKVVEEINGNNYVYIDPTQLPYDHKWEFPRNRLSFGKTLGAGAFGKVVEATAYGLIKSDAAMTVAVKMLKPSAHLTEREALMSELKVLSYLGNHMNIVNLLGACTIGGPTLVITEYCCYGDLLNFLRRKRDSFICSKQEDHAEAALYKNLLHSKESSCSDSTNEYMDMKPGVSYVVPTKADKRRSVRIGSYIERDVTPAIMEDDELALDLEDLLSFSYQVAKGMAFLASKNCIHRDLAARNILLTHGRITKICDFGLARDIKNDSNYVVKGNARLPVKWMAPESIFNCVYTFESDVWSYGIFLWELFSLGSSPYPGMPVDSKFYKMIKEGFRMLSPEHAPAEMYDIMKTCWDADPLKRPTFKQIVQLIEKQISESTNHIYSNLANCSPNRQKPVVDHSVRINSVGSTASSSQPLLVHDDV
T2 sequence (P09619 whole entry, the tested form may be a part): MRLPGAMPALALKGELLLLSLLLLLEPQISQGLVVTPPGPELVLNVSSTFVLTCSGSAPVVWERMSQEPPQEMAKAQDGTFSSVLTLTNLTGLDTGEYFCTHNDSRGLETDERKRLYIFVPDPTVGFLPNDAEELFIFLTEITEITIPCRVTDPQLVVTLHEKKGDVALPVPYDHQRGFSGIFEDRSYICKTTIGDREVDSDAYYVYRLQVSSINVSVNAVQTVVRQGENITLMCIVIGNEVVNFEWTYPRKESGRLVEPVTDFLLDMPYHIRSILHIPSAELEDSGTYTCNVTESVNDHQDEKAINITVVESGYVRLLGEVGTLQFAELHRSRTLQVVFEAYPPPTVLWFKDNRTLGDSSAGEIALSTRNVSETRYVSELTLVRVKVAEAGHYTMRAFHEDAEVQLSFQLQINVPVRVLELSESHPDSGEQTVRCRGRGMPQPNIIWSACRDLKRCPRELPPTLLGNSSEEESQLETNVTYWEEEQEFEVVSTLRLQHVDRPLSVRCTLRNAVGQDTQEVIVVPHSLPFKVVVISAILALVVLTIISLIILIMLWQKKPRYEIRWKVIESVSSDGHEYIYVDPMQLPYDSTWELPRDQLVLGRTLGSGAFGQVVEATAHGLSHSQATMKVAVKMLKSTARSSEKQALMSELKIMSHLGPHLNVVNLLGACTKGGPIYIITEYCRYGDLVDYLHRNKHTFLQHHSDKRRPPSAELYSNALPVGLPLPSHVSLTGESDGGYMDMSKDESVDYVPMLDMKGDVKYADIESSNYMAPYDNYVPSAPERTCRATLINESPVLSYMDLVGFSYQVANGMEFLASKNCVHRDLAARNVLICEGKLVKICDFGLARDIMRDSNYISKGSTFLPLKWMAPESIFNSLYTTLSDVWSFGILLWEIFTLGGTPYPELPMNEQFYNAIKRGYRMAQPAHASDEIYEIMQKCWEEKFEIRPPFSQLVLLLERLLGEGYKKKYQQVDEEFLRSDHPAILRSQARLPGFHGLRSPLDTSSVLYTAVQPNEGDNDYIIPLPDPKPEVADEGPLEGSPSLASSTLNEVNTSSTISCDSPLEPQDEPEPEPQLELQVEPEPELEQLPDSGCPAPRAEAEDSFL
Sequence of Mast/stem cell growth factor receptor Kit (Homo sapiens), P10721 [D816V] (P10721 whole entry D816V, the tested form may be a part): as the sequence (P10721 whole entry) above, with D816V counted along it
Sequence of Epithelial discoidin domain-containing receptor 1 (Q08345 whole entry, the tested form may be a part): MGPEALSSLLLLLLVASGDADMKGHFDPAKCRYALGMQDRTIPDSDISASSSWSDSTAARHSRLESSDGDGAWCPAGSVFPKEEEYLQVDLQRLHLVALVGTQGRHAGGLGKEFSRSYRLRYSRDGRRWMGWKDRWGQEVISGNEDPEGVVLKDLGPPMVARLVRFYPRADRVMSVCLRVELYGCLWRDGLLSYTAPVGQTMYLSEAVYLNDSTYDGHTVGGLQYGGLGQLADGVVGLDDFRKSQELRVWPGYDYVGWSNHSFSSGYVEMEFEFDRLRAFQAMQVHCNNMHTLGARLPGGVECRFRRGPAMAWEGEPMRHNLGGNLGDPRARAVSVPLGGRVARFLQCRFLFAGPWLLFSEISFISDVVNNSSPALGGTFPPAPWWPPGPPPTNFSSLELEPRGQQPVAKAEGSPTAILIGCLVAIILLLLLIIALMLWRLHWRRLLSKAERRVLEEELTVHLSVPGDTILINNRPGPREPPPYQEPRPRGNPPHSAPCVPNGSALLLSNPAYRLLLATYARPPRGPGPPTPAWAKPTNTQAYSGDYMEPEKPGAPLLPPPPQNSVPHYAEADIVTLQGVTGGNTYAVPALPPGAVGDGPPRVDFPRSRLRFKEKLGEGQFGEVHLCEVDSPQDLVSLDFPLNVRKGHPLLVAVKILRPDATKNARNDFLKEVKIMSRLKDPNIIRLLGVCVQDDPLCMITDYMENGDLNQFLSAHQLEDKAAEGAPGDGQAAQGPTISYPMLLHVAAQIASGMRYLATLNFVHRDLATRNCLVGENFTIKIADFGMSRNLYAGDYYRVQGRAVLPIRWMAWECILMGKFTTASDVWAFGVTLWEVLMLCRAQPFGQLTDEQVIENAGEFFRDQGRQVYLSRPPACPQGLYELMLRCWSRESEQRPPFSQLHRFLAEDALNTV
Sequence of Mast/stem cell growth factor receptor Kit (Homo sapiens), P10721 [T670I] (P10721 whole entry T670I, the tested form may be a part): as the sequence (P10721 whole entry) above, with T670I counted along it

Structure (SMILES): Cc1ccc(NC(=O)c2ccc(CN3CCN(C)CC3)cc2)cc1Nc1nccc(-c2cccnc2)n1 [IMATINIB]
- inhibition [1]: Active
- inhibition [2]: Active
- inhibition [3]: Active

Structure (SMILES): Cc1ccc(C(=O)N2CCC(Oc3cc(NC(=O)c4ccc(CN5CCN(C)CC5)c(C(F)(F)F)c4)ccc3C)CC2)cn1
- GI50 [4]: 14 nM
- GI50 [5]: 270 nM
- GI50 [6]: 1850 nM
- GI50 [7]: 5.06 µM
- EC50 [8]: < 100 nM
- inhibition [9]: Active
- inhibition [10]: Active
- inhibition [11]: Active
- inhibition [12]: Active
- inhibition [13]: Active
- Activity [14]: Active
- Activity [15]: Active
- Tmax [16]: 1.02 min
- TGI [17]: Dose-dependent effect
- Activity [18]: Non-Toxic
- Activity [19]: 0.35%
- Activity [20]: 2.2 g
- Activity [21]: 0.3%
